Source: ChEMBL document CHEMBL4002631, “Synthesis, antimycobacterial and cytotoxic activity of α,β-unsaturated amides and 2,4-disubstituted oxazoline derivatives” (Bioorg Med Chem Lett, 2017)
Values after ≈ are worked out from the molar mass of the structure shown.

Each compound was assayed on Mycobacterium tuberculosis (assay: Antimycobacterial activity against isoniazid/rifampicin/ethambutol-resistant Mycobacterium tuberculosis clinical isolate after 4 days by Alamar blue assay). Conditions: 96 h.
Assay type: functional
In short: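 Microplate Alamar blue assay against M. tuberculosis H37Rv (sensitive to isoniazid, rifampicin and ethambutol) and a clinical isolate resistant to all three drugs. Compounds were tested at 256, 128, 64, 32, 16, 8, 4, 2 and 1 µg/mL. Isoniazid, rifampicin, ethambutol and ofloxacin controls were run under the same conditions. MIC is given in µg/mL and converted to µM.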

Structure (SMILES)	MIC [µM]
Clc1ccc(/C=C/C2=N[C@@H](Cc3ccccc3)CO2)cc1	26.9 (≈ 8.01 µg/mL)
C(=C\c1ccc(OCc2ccccc2)cc1)/C1=N[C@@H](Cc2ccccc2)CO1	21.6 (≈ 7.98 µg/mL)
C(=C\c1ccccc1)/C1=N[C@@H](Cc2ccccc2)CO1	30.4 (≈ 8.01 µg/mL)
COc1ccc(/C=C/C(=O)N[C@H](CO)Cc2ccccc2)cc1	51.3 (≈ 16 µg/mL)
O=C(/C=C/c1ccc(OCc2ccccc2)cc1)N[C@H](CO)Cc1ccccc1	41.2 (≈ 16 µg/mL)
C(=C\c1cccs1)/C1=N[C@@H](Cc2ccccc2)CO1	7.4 (≈ 1.99 µg/mL)
CC1COc2c(N3CCN(C)CC3)c(F)cc3c(=O)c(C(=O)O)cn1c23 (stereo unspecified) [OFLOXACIN]	5.5 (≈ 1.99 µg/mL)
COc1ccc(/C=C/C2=N[C@@H](Cc3ccccc3)CO2)cc1	6.8 (≈ 1.99 µg/mL)
O=C(/C=C/c1ccc(Cl)cc1)N[C@H](CO)Cc1ccccc1	50.6 (≈ 16 µg/mL)
CC[C@@H](CO)NCCN[C@@H](CC)CO [ETHAMBUTOL]	> 1250
O=C(/C=C/c1ccc(F)cc1)N[C@H](CO)Cc1ccccc1	53.4 (≈ 16 µg/mL)
CO[C@H]1/C=C/O[C@@]2(C)Oc3c(C)c(O)c4c(O)c(c(/C=N/N5CCN(C)CC5)c(O)c4c3C2=O)NC(=O)/C(C)=C\C=C\[C@H](C)[C@H](O)[C@@H](C)[C@@H](O)[C@@H](C)[C@H](OC(C)=O)[C@@H]1C [RIFAMPIN]	19.4 (≈ 16 µg/mL)
O=C(/C=C/c1cccs1)N[C@H](CO)Cc1ccccc1	55.6 (≈ 16 µg/mL)
O=C(/C=C/c1ccccc1)N[C@H](CO)Cc1ccccc1	56.8 (≈ 16 µg/mL)
Fc1ccc(/C=C/C2=N[C@@H](Cc3ccccc3)CO2)cc1	56.9 (≈ 16 µg/mL)
NNC(=O)c1ccncc1 [ISONIAZID]	58.3 (≈ 8 µg/mL)
